This passage reports BP and Delta blood pressure results from ChEMBL document CHEMBL1122463, “2,3-dihydro-3-(1-pyrryl)spiro[benzofuran-2,4'-piperidine]s and 2,3-dihydro-3-(1-pyrryl)spiro[benzofuran-2,3'-pyrrolidine]s: novel antihypertensive agents” (1983).

Holding throughout (assay type): functional, Blood
The species named for experiment [1] is Rattus norvegicus. In words: Oral hypotensive activity in spontaneously hypertensive rats by using tail-cuff method measured as the initial BP. A digest of the protocol:
(§1)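 Okamoto-Aoki strain spontaneously hypertensive rats. Compounds were suspended in distilled water with Tween 80 and given orally every day at 50, 30, 10 or 3 mg/kg. Systolic BP was measured by tail-cuff plethysmography on day 1 (predose and 2 h), day 3 (predose and 2 h) and day 5 (predose, 2 and 4 h). The screen used 4 rats; dose-response used 4–8 rats per dose.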

The species entered for experiment [2] is Rattus norvegicus. In words: Oral hypotensive activity in spontaneously hypertensive rats by using tail-cuff method measured as change in systolic BP. A digest of the protocol: (§2)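 Okamoto-Aoki spontaneously hypertensive rats. Compound suspended in distilled water with Tween 80, given po daily, screening dose 50 mg/kg, dose-response at 50, 30, 10 or 3 mg/kg unless stated. Systolic BP by tail-cuff plethysmography on day 1 predose and 2 h, day 3 predose and 2 h, and day 5 predose, 2 and 4 h. Reported as peak decrease on day 3 (or day 5) at 2 h ± SEM. n = 4 in screen, 4–8 per dose.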

Experiment [3] relates to Rattus norvegicus. Nature of the experiment: (§3) Oral hypotensive activity in spontaneously hypertensive rats by using tail-cuff method measured as change in systolic BP at the dose of 50 mg/kg po. A digest of the protocol:
as §1

Experiment [4] concerns Rattus norvegicus. In words: (§4) Oral hypotensive activity in spontaneously hypertensive rats by using tail-cuff method measured as change in systolic BP at the dose of 10 mg/kg po. The essentials:
(§5)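 SHR of the Okamoto-Aoki strain, dosed orally every day with compound suspended in distilled water with Tween 80. Systolic pressure was taken by tail-cuff plethysmography on day 1 (predose, 2 h), day 3 (predose, 2 h) and day 5 (predose, 2 and 4 h). Initial BP is the pretreatment systolic pressure, with 4–8 rats per dose in the dose-response screen.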

Experiment [5] concerns Rattus norvegicus. Nature of the experiment: (§6) Oral hypotensive activity in spontaneously hypertensive rats by using tail-cuff method measured as change in systolic BP at the dose of 25 mg/kg po. A digest of the protocol:
as §5

Experiment [6] concerns Rattus norvegicus. The description is as §6. The essentials:
as §2
This is another data set of the same source.

Experiment [7] deals with Rattus norvegicus. Described as §3. A digest of the protocol:
as §2
This is another data set of the same source.

In experiment [8] the test system is Rattus norvegicus. The experiment is described as §4. The essentials: as §2
The source holds these as a separate data set.

Experiment [9] relates to Rattus norvegicus. Nature of the experiment: (§7) Oral hypotensive activity in spontaneously hypertensive rats by using tail-cuff method measured as change in systolic BP at the dose of 5 mg/kg po. The essentials: as §2
The test system of experiment [10] is Rattus norvegicus. The description is as §7. A digest of the protocol:
as §1
The source holds these as a separate data set.

Structures are written as SMILES. Where “and” joins values, the source holds several entries; their conditions need not be identical. Identical values can stand only once.

In experiment [1], `O=C(CCCN1CCC2(CC1)Oc1ccccc1C2n1cccc1)c1ccc(F)cc1` (centres undefined) came in with a BP of 199 mmHg. Further, in [2], the Delta blood pressure turned out to be 37 mmHg.
As to `CCCN1CCC2(CC1)Oc1ccccc1C2n1cccc1` (centres undefined), the BP in [1] is given as 177 mmHg. The Delta blood pressure in [2] is on record as 14 mmHg.
For `N/C(=N\O)N1CCC2(CC1)Oc1ccccc1C2n1cccc1` (centres undefined) the same measures were 209 mmHg and 24 mmHg.
With `c1ccc2c(c1)OC1(CCNCC1)C2n1cccc1` (centres undefined), the results for the BP in experiment [3], in experiment [4] and in experiment [5] were 189 mmHg, 198 mmHg and 200 mmHg, respectively. In addition, the Delta blood pressure came to 43 mmHg in experiment [3], 33 mmHg in [4] and 49 mmHg in [5].
For the molecule `c1ccc(CCN2CCC3(CC2)Oc2ccccc2C3n2cccc2)cc1` (centres undefined), the BP in experiment [1] is 203 mmHg and 180 mmHg and 176 mmHg.
`OCCN1CCC2(CC1)Oc1ccccc1C2n1cccc1` (centres undefined) had a BP in experiment [1] of 170 mmHg. This molecule also showed a Delta blood pressure in experiment [2] of 39 mmHg.
In the case of `c1ccc(CN2CCC3(C2)Oc2ccccc2C3n2cccc2)cc1` (centres undefined), the Delta blood pressure is 18 mmHg in experiment [6], 42 mmHg in [7], -10 mmHg in [8] and 27 mmHg in experiment [9]. Also, the BP in experiment [3] amounted to 211 mmHg; in experiment [4], 171 mmHg; in experiment [5], 185 mmHg; in experiment [10] it was 198 mmHg.
`CCN(CC)CCN1CCC2(CC1)Oc1ccccc1C2n1cccc1` (centres undefined): the BP in experiment [1] was 185 mmHg. In [2], this molecule registered a Delta blood pressure of 38 mmHg.
In [3] (50 mg/kg), `CN1CCC2(C1)Oc1ccccc1C2n1cccc1` (stereo in doubt; 10) returned a BP of 197 mmHg and a Delta blood pressure of 38 mmHg.
For `CN1CCC2(C1)Oc1ccccc1C2n1cccc1` (stereo in doubt; 11), in experiment [3] (50 mg/kg), the BP amounted to 180 mmHg and the Delta blood pressure is given as 14 mmHg.
